The record followed here is ChEMBL document CHEMBL3621103, “Chemical Synthesis and Biological Activities of 20S,24S/R-Dihydroxyvitamin D3 Epimers and Their 1α-Hydroxyl Derivatives” (J Med Chem, 2015).

Assay [1] in a line: Upregulation of LAIR-1 expression in DBA/1 mouse splenocytes at 10^-7 M after overnight incubation by flow cytometric analysis (reference value: 973 +/- 95). The conditions noted are these: Splenocyte. Format: functional, cell-based. A digest of the protocol:
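Splenocytes isolated from DBA/1 mice were cultured overnight with secosteroid at 10−7 M or vehicle control. Cells were stained with fluorochrome-labelled anti-CD4 and anti-LAIR-1 antibodies and analysed by multiparameter flow cytometry, gating on CD4 cells. At least 10 000 cells were counted per sample. Read-out is LAIR-1 mean fluorescence, given as the mean of two separate analyses ± SD.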

Assay [2] addresses T1, Vitamin D3 receptor (Homo sapiens) (UniProt P11473).
T1 sequence (whole entry): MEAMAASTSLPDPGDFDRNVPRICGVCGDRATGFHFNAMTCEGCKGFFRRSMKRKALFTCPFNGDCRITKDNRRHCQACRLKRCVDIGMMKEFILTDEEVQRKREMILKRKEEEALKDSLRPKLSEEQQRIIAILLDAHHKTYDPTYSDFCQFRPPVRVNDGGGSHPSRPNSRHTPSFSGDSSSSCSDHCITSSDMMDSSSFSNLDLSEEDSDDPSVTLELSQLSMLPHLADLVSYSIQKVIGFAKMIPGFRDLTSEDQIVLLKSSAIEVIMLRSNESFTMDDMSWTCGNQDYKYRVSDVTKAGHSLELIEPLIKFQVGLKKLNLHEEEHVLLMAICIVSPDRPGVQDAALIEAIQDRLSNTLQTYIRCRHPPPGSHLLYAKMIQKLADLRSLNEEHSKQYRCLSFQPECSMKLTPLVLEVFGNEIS
The assay can be described thus: Transactivation of VDR in human Caco2 cells up to 1000 nM after 24 hrs by luciferase reporter gene assay. Format: cell-based. The conditions noted are these: Caco-2. A digest of the protocol:
(§1)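 Cells were lentivirally transduced with a VDRE-luciferase reporter and selected 1 week with puromycin (1 µg/mL). Seeded at 1000 cells/well in FBS-free medium for 24 h, then treated 24 h with secosteroids in DMSO (0.1% final; 0.1% DMSO as vehicle control). Luciferase read by ONE-Glo. Triplicate per concentration; EC50 reported.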

Assay [3] can be described thus: Antiinflammatory activity in DBA/1 mouse splenocytes assessed as IFNgamma production at 100 nM after 2 hrs by ELISA (reference value: 731 +/- 15 pg/ml). Format: functional, Splenocyte. In general terms: In an ELISA, binding on a coated surface is turned into a signal by an enzyme label.
Assay [4] concerns the target T2, 25-hydroxyvitamin D-1 alpha hydroxylase, mitochondrial (Mus musculus) (UniProt O35084).
T2 sequence (whole entry): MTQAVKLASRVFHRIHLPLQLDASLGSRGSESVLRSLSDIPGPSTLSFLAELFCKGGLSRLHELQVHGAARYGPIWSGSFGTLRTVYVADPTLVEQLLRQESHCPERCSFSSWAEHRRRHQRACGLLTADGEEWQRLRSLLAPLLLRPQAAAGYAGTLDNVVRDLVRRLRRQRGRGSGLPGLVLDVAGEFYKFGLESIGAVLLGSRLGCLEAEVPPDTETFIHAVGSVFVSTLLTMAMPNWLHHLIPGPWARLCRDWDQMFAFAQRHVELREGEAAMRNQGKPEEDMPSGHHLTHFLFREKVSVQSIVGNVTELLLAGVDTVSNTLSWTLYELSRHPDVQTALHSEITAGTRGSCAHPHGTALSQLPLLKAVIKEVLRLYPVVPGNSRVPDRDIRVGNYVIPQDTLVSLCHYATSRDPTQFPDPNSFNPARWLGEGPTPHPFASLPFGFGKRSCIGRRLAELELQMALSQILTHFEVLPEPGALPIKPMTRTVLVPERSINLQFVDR
The assay can be described thus: Substrate activity at mouse CYP27B1 assessed as 1alpha-hydroxylation by measuring ratio of Kcat to Km after 2 mins by reverse-phase HPLC analysis. In outline:
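Substrates incorporated into dioleoylphosphatidylcholine/cardiolipin vesicles over a range of concentrations and incubated 2 min. Products extracted with dichloromethane and quantified by reverse-phase C18 HPLC. Km and kcat from a Michaelis–Menten fit (±SE of fit); kcat/Km expressed per mmol/mol phospholipid.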

Assay [5] addresses T1, Vitamin D3 receptor (Homo sapiens). Put plainly: Transactivation of VDR in human HaCaT cells up to 1000 nM after 24 hrs by luciferase reporter gene assay. Format: cell-based. A digest of the protocol:
as §1
On the technique in general: In a reporter assay the amount or activity of a reporter protein is the signal.

For assay [6], the target named is T3, Vitamin D3 receptor (Homo sapiens, UniProt P11473).
T3 sequence (P11473 whole entry): T1 sequence (whole entry)
Put plainly: Transactivation of VDR in human Caco2 cells after 24 hrs by luciferase reporter gene assay. Format: cell-based, Caco-2.

Assay [7] concerns the target T3, Vitamin D3 receptor. Put plainly: Transactivation of VDR in human HaCaT cells after 24 hrs by luciferase reporter gene assay. Format: cell-based.

Activity calls are given as the source filed them. No cut-off for these calls is given here.

Take `C=C1/C(=C\C=C2/CCC[C@]3(C)[C@@H]([C@H](C)CCCC(C)(C)O)CC[C@@H]23)C[C@@H](O)C[C@@H]1O`: the Flu intensity in assay [1] came to 1640.
On to `C=C1CC[C@H](O)C/C1=C/C=C1\CCC[C@@]2(C)[C@H]1CC[C@@H]2[C@@](C)(O)CC[C@@H](O)C(C)C`, for which the outcome in assay [2] and in assay [5] was inactive. Moreover, in assay [3], the Activity came to 465 pg/mL. This compound had a Flu intensity in assay [1] of 1910. Moreover, the Ratio in assay [4] was found to be 3.9 min⁻¹.
Regarding `C=C1CC[C@H](O)C/C1=C/C=C1\CCC[C@@]2(C)[C@H]1CC[C@@H]2[C@@](C)(O)CC[C@H](O)C(C)C`, the outcome in assay [2] and in assay [5] was inactive. For the same compound, the Activity in assay [3] was found to be 923 pg/mL. In addition, in assay [1], the Flu intensity was 1540. In assay [4], the Ratio is 0.71 min⁻¹.
In general, EC50 refers to the concentration giving half of the maximal effect. High values mean a less potent agent, low ones a more potent agent. Take `C=C1/C(=C\C=C2/CCC[C@@]3(C)[C@H]2CC[C@@H]3[C@@](C)(O)CC[C@H](O)C(C)C)C[C@@H](O)C[C@@H]1O`: the EC50 on Vitamin D3 receptor [6] worked out at 208 nM; at Vitamin D3 receptor [7], 271 nM. The Activity in assay [3] came out at 589 pg/mL. This compound showed a Flu intensity in assay [1] of 1820.
Turning to `C=C1/C(=C\C=C2/CCC[C@]3(C)[C@@H]([C@H](C)OCCC(C)(C)O)CC[C@@H]23)C[C@@H](O)C[C@@H]1O` [MAXACALCITOL], the EC50 at Vitamin D3 receptor [6] came to 40.8 nM; on Vitamin D3 receptor [7] it was 37.9 nM. The Activity in assay [3] amounted to 356 pg/mL. Besides, the Flu intensity in assay [1] stood at 1510.
On to `C=C1/C(=C\C=C2/CCC[C@@]3(C)[C@H]2CC[C@@H]3[C@@](C)(O)CC[C@@H](O)C(C)C)C[C@@H](O)C[C@@H]1O`, for which the EC50 amounted to 66.9 nM at Vitamin D3 receptor [6] and 64.9 nM on Vitamin D3 receptor [7]. Also, the Activity in assay [3] was determined as 291 pg/mL. Besides, the Flu intensity in assay [1] was found to be 2100.
